Reference: ChEMBL document CHEMBL4190271, “Semisynthesis and Kappa-Opioid Receptor Activity of Derivatives of Columbin, a Furanolactone Diterpene” (J Nat Prod, 2017)

What was measured:
Type in all cases: functional, cell-based
[1] = biological target: T1, Kappa-type opioid receptor (Homo sapiens, UniProt P41145); assay: Agonist activity at human kappa-type opioid receptor expressed in CHO-K1 cells assessed as inhibition of forskolin-induced cAMP accumulation up to 50 uM after 30 mins by luminescence-based assay
T1 sequence (P41145 whole entry): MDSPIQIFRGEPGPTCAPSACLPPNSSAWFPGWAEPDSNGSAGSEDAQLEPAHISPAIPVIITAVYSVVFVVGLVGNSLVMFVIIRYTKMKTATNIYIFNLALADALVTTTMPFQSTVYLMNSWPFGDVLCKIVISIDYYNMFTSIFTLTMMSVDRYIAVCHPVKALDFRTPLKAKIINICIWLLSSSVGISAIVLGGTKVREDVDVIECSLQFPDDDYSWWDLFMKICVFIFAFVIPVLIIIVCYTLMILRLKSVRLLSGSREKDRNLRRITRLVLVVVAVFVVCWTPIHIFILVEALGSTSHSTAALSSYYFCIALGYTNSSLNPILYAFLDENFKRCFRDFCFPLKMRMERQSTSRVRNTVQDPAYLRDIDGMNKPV
Outline: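 CHO-K1 cells stably expressing human κ-opioid receptor; HitHunter cAMP assay, run per the kit directions, measuring inhibition of forskolin-induced cAMP accumulation. Compounds tested up to 50 μM. Reference agonist sets E_max = 100%. EC₅₀ and E_max given as means ± standard error of the mean from n ≥ 2 independent experiments, each in triplicate.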

[2] = biological target: T1, Kappa-type opioid receptor; assay: Agonist activity at human kappa-type opioid receptor expressed in CHO-K1 cells assessed as inhibition of forskolin-induced cAMP accumulation after 30 mins by luminescence-based assay
Outline: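 CHO-K1 cells stably expressing human κ-opioid receptor, tested in a HitHunter cAMP assay for inhibition of forskolin-induced cAMP accumulation, run per the manufacturer's directions. Compounds were tested up to 50 μM. Emax is expressed relative to salvinorin A, set at 100%. EC50 and Emax are given as means ± SEM of at least 2 independent experiments, each run in triplicate.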

[3] = biological target: T1, Kappa-type opioid receptor; assay: Agonist activity at human kappa-type opioid receptor expressed in CHO-K1 cells assessed as inhibition of forskolin-induced cAMP accumulation after 30 mins by luminescence-based assay relative to columbin

Row | Emax [1] | SMILES | EC50 [2] | Emax [2] | fold change (FC) [3]
1 | 0% | CC(=O)O[C@@H]1[C@H]2OC(=O)[C@@](O)([C@@H]1OC(C)=O)[C@]1(C)CC[C@H]3C(=O)O[C@@H](c4ccoc4)C[C@@]3(C)[C@H]21 | > 50 µM | – | –
2 | – | CC(=O)O[C@@]12C=C[C@@H](OC1=O)[C@H]1[C@]3(C)C[C@H](c4ccoc4)OC(=O)[C@@H]3CC[C@]12C | 8 µM | 100% | > 6.3
3 | – | COCO[C@@]12C=C[C@@H](OC1=O)[C@H]1[C@]3(C)C[C@H](c4ccoc4)OC(=O)[C@@H]3CC[C@]12C | 12 µM | 100% | > 4.2
4 | 0% | C[C@@]12C[C@H](c3ccoc3Br)OC(=O)[C@@H]1CC[C@]1(C)[C@H]2[C@H]2C=C[C@]1(O)C(=O)O2 | > 50 µM | – | –
5 | – | C[C@@]12C[C@H](c3ccoc3)OC(=O)[C@@H]1CC[C@]1(C)[C@H]2[C@H]2CC[C@]1(O)C(=O)O2 | 2 µM | 100% | > 25
6 | 0% | C[C@@]12C[C@H](c3ccoc3Br)OC(=O)[C@@H]1CC[C@]1(C)[C@H]2[C@@H]2OC(=O)[C@@]1(O)[C@@H](Br)[C@@H]2Br | > 50 µM | – | –
7 | – | C[C@@]12C[C@H](c3ccoc3)OC(=O)[C@@H]1CC[C@]1(C)[C@H]2[C@H]2C=C[C@]1(OC(=O)/C=C/c1ccccc1)C(=O)O2 | 6 µM | 100% | > 8.3
8 | – | C[C@@]12C[C@H](c3ccoc3)OC(=O)[C@@H]1CC[C@]1(C)[C@H]2[C@@H]2OC(=O)[C@@]1(O)[C@H](O)[C@@H]2O | 16 µM | 100% | > 3.1

Row | SMILES | Emax [1] | EC50 [2] | Emax [2] | fold change (FC) [3]
9 | C[C@@]12C[C@H](c3ccoc3)OC(=O)[C@@H]1CC[C@]1(C)[C@H]2[C@H]2C=C[C@]1(O)C(=O)O2 | 0% | > 50 µM | – | –
